# Molecular target: T1, Nitric oxide synthase, inducible (Mus musculus, UniProt P29477)
# T1 sequence (P29477 whole entry): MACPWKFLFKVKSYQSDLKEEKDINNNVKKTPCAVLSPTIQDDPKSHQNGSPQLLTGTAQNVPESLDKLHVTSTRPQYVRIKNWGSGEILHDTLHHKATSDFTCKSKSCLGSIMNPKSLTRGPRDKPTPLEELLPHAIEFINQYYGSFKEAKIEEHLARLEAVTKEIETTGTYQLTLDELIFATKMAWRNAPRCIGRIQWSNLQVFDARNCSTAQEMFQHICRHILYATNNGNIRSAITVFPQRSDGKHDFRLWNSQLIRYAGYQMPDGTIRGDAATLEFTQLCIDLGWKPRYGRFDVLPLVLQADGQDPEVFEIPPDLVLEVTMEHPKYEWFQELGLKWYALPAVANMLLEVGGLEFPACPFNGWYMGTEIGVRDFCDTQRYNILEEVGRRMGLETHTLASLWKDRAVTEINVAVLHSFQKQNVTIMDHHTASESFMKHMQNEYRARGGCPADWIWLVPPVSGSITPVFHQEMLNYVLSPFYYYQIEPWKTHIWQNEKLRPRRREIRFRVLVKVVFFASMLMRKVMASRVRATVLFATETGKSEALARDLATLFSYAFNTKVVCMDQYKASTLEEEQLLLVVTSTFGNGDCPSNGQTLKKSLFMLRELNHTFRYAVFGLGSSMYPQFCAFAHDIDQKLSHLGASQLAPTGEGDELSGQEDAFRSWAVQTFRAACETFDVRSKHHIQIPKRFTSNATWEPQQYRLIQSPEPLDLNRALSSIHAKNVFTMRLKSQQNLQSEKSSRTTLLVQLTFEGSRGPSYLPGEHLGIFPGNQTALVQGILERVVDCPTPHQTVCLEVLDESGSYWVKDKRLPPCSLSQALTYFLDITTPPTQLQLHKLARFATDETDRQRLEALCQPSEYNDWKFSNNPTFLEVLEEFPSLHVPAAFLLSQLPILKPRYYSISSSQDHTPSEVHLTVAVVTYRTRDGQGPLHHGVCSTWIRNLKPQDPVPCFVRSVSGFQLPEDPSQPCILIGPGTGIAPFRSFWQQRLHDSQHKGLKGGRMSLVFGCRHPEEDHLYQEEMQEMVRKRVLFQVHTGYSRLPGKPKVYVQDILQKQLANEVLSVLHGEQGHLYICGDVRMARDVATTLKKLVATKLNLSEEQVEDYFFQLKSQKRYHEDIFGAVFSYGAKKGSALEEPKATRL
# Test: Inhibition of iNOS induction in mouse RAW264.7 cells assessed as NO production
# How it was run: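 RAW 264.7 cells seeded at 8 × 10⁴ per well in DMEM/10% FBS and grown 2 days. Then exposed to LPS with compound or DMSO for 20 h. Supernatant nitrite measured by Griess reaction (sulfanilamide/NED) at 550 nm minus 620 nm background, quantified against a sodium nitrite standard curve. At least four experiments in triplicate.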
row,Compound,IC50 [µM]
1,CC(C)(C)C1=NN(c2ccc(Cl)cc2)C(c2ccc(O)cc2)C1 (stereo not given),7.5
2,Oc1ccc(C2CC(c3cccs3)=NN2c2ccc(Br)cc2)cc1 (stereo not given),3.4
3,Oc1ccc(C2CC(c3cccs3)=NN2c2ccc(C(F)(F)F)cc2)cc1 (stereo not given),2.4

# Second part, the compound after the results:
row,IC50 [µM],Compound
1,0.8,COc1cc(C=CC(=O)CC(=O)C=Cc2ccc(O)c(OC)c2)ccc1O
2,4.6,CC(C)(C)C1=NN(c2cccc(Cl)c2)C(c2ccc(F)c(O)c2)C1 (stereo not given)

# Reference: BindingDB's records for doi:10.1021/jm500521n (Saarland University, 2014)
